Data as given in ChEMBL document CHEMBL1132256, “Structure-activity relationships for substituted bis(acridine-4-carboxamides): a new class of anticancer agents” (J Med Chem, 1999).
pIC50: −log10 of the molar value.

test system: Jurkat; test: Ratio of inhibitory activity against doxorubicin resistant jurkat cells to inhibitory activity against wild type human jurkat cells; assay type: functional; conditions: not given
Procedure, shortened: (§1)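 Wild-type Jurkat (JLC) and its amsacrine-resistant (JLA) or doxorubicin-resistant (JLD) sublines each seeded at 3.75 × 10^3 cells/well, 4 days with drug, sulforhodamine read-out. IC50 (nM) for 50% of control cell number; ratio = resistant-line IC50 divided by JLC IC50. Duplicate assays, CV ca. 25%.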

| Structure (SMILES) | Ratio |
| --- | --- |
| Cc1cccc2cc3c(Cl)ccc(C(=O)NCCCN(C)CCCNC(=O)c4ccc(Cl)c5cc6cccc(C)c6nc45)c3nc12 | 0.6 |
| CN(CCCNC(=O)c1cccc2cc3cc(Cl)ccc3nc12)CCCNC(=O)c1cccc2cc3cc(Cl)ccc3nc12 | 0.9 |
| CC(C)c1ccc2nc3c(C(=O)NCCCN(C)CCCNC(=O)c4cccc5cc6cc(C(C)C)ccc6nc45)cccc3cc2c1 | 1.1 |
| CCc1ccc2nc3c(C(=O)NCCCN(C)CCCNC(=O)c4cccc5cc6cc(CC)ccc6nc45)cccc3cc2c1 | 1.4 |
| COc1ccc2cc3cccc(C(=O)NCCCN(C)CCCNC(=O)c4cccc5cc6ccc(OC)cc6nc45)c3nc2c1 | 0.8 |
| CN(CCCNC(=O)c1cccc2cc3ccc(F)cc3nc12)CCCNC(=O)c1cccc2cc3ccc(F)cc3nc12 | 0.9 |
| CN(CCCNC(=O)c1cccc2cc3cc(F)ccc3nc12)CCCNC(=O)c1cccc2cc3cc(F)ccc3nc12 | 0.8 |
| CN(CCCNC(=O)c1cccc2cc3cc(N(C)C)ccc3nc12)CCCNC(=O)c1cccc2cc3cc(N(C)C)ccc3nc12 | 0.9 |

test system: Lewis lung carcinoma cell line; test: Inhibitory activity of tested against Murine Lewis lung carcinoma; assay type: functional, cell-based; conditions: Mus musculus
Procedure, shortened: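 Lewis lung carcinoma (LLTC) cells at 10^3 cells/well, 4-day continuous drug exposure, growth read by sulforhodamine assay. IC50 (nM) = concentration giving 50% of control cell number. Duplicate independent assays, CV ca. 25%.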

| Structure (SMILES) | pIC50 |
| --- | --- |
| Cc1cccc2cc3c(Cl)ccc(C(=O)NCCCN(C)CCCNC(=O)c4ccc(Cl)c5cc6cccc(C)c6nc45)c3nc12 | 8.22 |
| CN(CCCNC(=O)c1cccc2cc3cc(Cl)ccc3nc12)CCCNC(=O)c1cccc2cc3cc(Cl)ccc3nc12 | 7.34 |
| CC(C)c1ccc2nc3c(C(=O)NCCCN(C)CCCNC(=O)c4cccc5cc6cc(C(C)C)ccc6nc45)cccc3cc2c1 | 5.68 |
| CCc1ccc2nc3c(C(=O)NCCCN(C)CCCNC(=O)c4cccc5cc6cc(CC)ccc6nc45)cccc3cc2c1 | 6.11 |
| COc1ccc2cc3cccc(C(=O)NCCCN(C)CCCNC(=O)c4cccc5cc6ccc(OC)cc6nc45)c3nc2c1 | 7.70 |
| CN(CCCNC(=O)c1cccc2cc3ccc(F)cc3nc12)CCCNC(=O)c1cccc2cc3ccc(F)cc3nc12 | 7.70 |
| CN(CCCNC(=O)c1cccc2cc3cc(F)ccc3nc12)CCCNC(=O)c1cccc2cc3cc(F)ccc3nc12 | 7.49 |
| CN(CCCNC(=O)c1cccc2cc3cc(N(C)C)ccc3nc12)CCCNC(=O)c1cccc2cc3cc(N(C)C)ccc3nc12 | 6.74 |

test system: Jurkat; test: Concentration required to inhibit 50% growth of human Jurkat cells; assay type: functional, cell-based; conditions: not given
Procedure, shortened: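 Jurkat leukemia (JLC) cells seeded at 3.75 × 10^3 cells/well and exposed to drug for 4 days; growth measured by sulforhodamine assay. IC50 = drug concentration (nM) reducing cell number to 50% of control cultures. Independent assays in duplicate, coefficients of variation ca. 25%.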

| Structure (SMILES) | pIC50 |
| --- | --- |
| Cc1cccc2cc3c(Cl)ccc(C(=O)NCCCN(C)CCCNC(=O)c4ccc(Cl)c5cc6cccc(C)c6nc45)c3nc12 | 7.92 |
| CN(CCCNC(=O)c1cccc2cc3cc(Cl)ccc3nc12)CCCNC(=O)c1cccc2cc3cc(Cl)ccc3nc12 | 6.87 |
| CC(C)c1ccc2nc3c(C(=O)NCCCN(C)CCCNC(=O)c4cccc5cc6cc(C(C)C)ccc6nc45)cccc3cc2c1 | 5.68 |
| CCc1ccc2nc3c(C(=O)NCCCN(C)CCCNC(=O)c4cccc5cc6cc(CC)ccc6nc45)cccc3cc2c1 | 5.79 |
| COc1ccc2cc3cccc(C(=O)NCCCN(C)CCCNC(=O)c4cccc5cc6ccc(OC)cc6nc45)c3nc2c1 | 7.29 |
| CN(CCCNC(=O)c1cccc2cc3ccc(F)cc3nc12)CCCNC(=O)c1cccc2cc3ccc(F)cc3nc12 | 7.28 |
| CN(CCCNC(=O)c1cccc2cc3cc(F)ccc3nc12)CCCNC(=O)c1cccc2cc3cc(F)ccc3nc12 | 7.02 |
| CN(CCCNC(=O)c1cccc2cc3cc(N(C)C)ccc3nc12)CCCNC(=O)c1cccc2cc3cc(N(C)C)ccc3nc12 | 6.12 |

test system: P388; test: Inhibitory activity against Murine […]; assay type: functional, cell-based; conditions: Mus musculus
Procedure, shortened: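 Murine P388 leukemia cells seeded at 4.5 × 10^3 cells/well, cultured 3 days with drug; growth measured by [3H]TdR uptake. IC50 = drug concentration (nM) reducing cell number to 50% of controls. Independent assays in duplicate, CV ca. 25%.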

| Structure (SMILES) | pIC50 |
| --- | --- |
| Cc1cccc2cc3c(Cl)ccc(C(=O)NCCCN(C)CCCNC(=O)c4ccc(Cl)c5cc6cccc(C)c6nc45)c3nc12 | 7.32 |
| CN(CCCNC(=O)c1cccc2cc3cc(Cl)ccc3nc12)CCCNC(=O)c1cccc2cc3cc(Cl)ccc3nc12 | 6.77 |
| CC(C)c1ccc2nc3c(C(=O)NCCCN(C)CCCNC(=O)c4cccc5cc6cc(C(C)C)ccc6nc45)cccc3cc2c1 | 5.84 |
| CCc1ccc2nc3c(C(=O)NCCCN(C)CCCNC(=O)c4cccc5cc6cc(CC)ccc6nc45)cccc3cc2c1 | 5.97 |
| COc1ccc2cc3cccc(C(=O)NCCCN(C)CCCNC(=O)c4cccc5cc6ccc(OC)cc6nc45)c3nc2c1 | 7.12 |
| CN(CCCNC(=O)c1cccc2cc3ccc(F)cc3nc12)CCCNC(=O)c1cccc2cc3ccc(F)cc3nc12 | 7.62 |
| CN(CCCNC(=O)c1cccc2cc3cc(F)ccc3nc12)CCCNC(=O)c1cccc2cc3cc(F)ccc3nc12 | 6.85 |
| CN(CCCNC(=O)c1cccc2cc3cc(N(C)C)ccc3nc12)CCCNC(=O)c1cccc2cc3cc(N(C)C)ccc3nc12 | 6.01 |

test system: Jurkat; test: Ratio of inhibitory activity against amsacrine resistant jurkat cells to inhibitory activity against wild type human jurkat cells; assay type: functional; conditions: not given; procedure, shortened: as §1

| Structure (SMILES) | Ratio |
| --- | --- |
| Cc1cccc2cc3c(Cl)ccc(C(=O)NCCCN(C)CCCNC(=O)c4ccc(Cl)c5cc6cccc(C)c6nc45)c3nc12 | 0.3 |
| CN(CCCNC(=O)c1cccc2cc3cc(Cl)ccc3nc12)CCCNC(=O)c1cccc2cc3cc(Cl)ccc3nc12 | 0.8 |
| CC(C)c1ccc2nc3c(C(=O)NCCCN(C)CCCNC(=O)c4cccc5cc6cc(C(C)C)ccc6nc45)cccc3cc2c1 | 1.1 |
| CCc1ccc2nc3c(C(=O)NCCCN(C)CCCNC(=O)c4cccc5cc6cc(CC)ccc6nc45)cccc3cc2c1 | 0.9 |
| COc1ccc2cc3cccc(C(=O)NCCCN(C)CCCNC(=O)c4cccc5cc6ccc(OC)cc6nc45)c3nc2c1 | 0.5 |
| CN(CCCNC(=O)c1cccc2cc3ccc(F)cc3nc12)CCCNC(=O)c1cccc2cc3ccc(F)cc3nc12 | 0.6 |
| CN(CCCNC(=O)c1cccc2cc3cc(F)ccc3nc12)CCCNC(=O)c1cccc2cc3cc(F)ccc3nc12 | 0.6 |
| CN(CCCNC(=O)c1cccc2cc3cc(N(C)C)ccc3nc12)CCCNC(=O)c1cccc2cc3cc(N(C)C)ccc3nc12 | 1 |
